Laboratory results as given in ChEMBL document CHEMBL1125096, “Synthesis and antitumor activity of 9-[(carbamoyloxy)alkyl]anthracyclines: a novel class of anthracycline derivatives” (1990).

Tests used:
Type in all cases: functional, Mus musculus
L1210 (1565) [1] = test: Antitumor activity against L-1210 leukemia cell line in BDF1 mice after injecting 2 mg/kg intraperitoneal dose
Procedure, shortened: (§1)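 Female BDF1 mice, five per dose group, inoculated ip with 10^5 viable L-1210 ascites cells. Dosing started the same day: ip, daily, five times a week for 4 weeks or until death. Vehicle was aqueous solution, or propylene glycol suspension if insoluble. Efficacy is expressed as T/C, the ratio of mean survival time of treated to untreated control mice. Survivors at 4 weeks counted as long-term.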

L1210 (1565) [2] = test: Antitumor activity against L-1210 leukemia cell line in BDF1 mice after injecting 0.05 mg/kg intraperitoneal dose; procedure, shortened: as §1
L1210 (1565) [3] = test: Antitumor activity against L-1210 leukemia cell line in BDF1 mice after injecting 0.25 mg/kg intraperitoneal dose; procedure, shortened: as §1
L1210 (1565) [4] = test: Antitumor activity against L-1210 leukemia cell line in BDF1 mice after injecting 4 mg/kg intraperitoneal dose; procedure, shortened: as §1
L1210 (1565) [5] = test: Antitumor activity against L-1210 leukemia cell line in BDF1 mice after injecting 16 mg/kg intraperitoneal dose; procedure, shortened: as §1
L1210 (1565) [6] = test: Antitumor activity against L-1210 leukemia cell line in BDF1 mice after injecting 0.5 mg/kg intraperitoneal dose; procedure, shortened: as §1
L1210 (1565) [7] = test: Antitumor activity against L-1210 leukemia cell line in BDF1 mice after injecting 0.125 mg/kg intraperitoneal dose; procedure, shortened: as §1
L1210 (1565) [8] = test: Antitumor activity against L-1210 leukemia cell line in BDF1 mice after injecting 1 mg/kg intraperitoneal dose; procedure, shortened: as §1

C[C@H]1C[C@H](N)C[C@H](O[C@H]2C[C@](O)(COC(=O)Nc3ccccc3)Cc3c(O)c4c(c(O)c32)C(=O)c2ccccc2C4=O)O1.Cl
T/C (L1210 (1565) [1]): 500%

CC(=O)[C@]1(O)Cc2c(O)c3c(c(O)c2[C@@H](O[C@H]2C[C@@H](N)[C@H](O)[C@H](C)O2)C1)C(=O)c1ccccc1C3=O.Cl
T/C (L1210 (1565) [2]): 230%

COc1cccc2c1C(=O)c1c(O)c3c(c(O)c1C2=O)C[C@@](O)(C(=O)CO)C[C@@H]3O[C@H]1C[C@H](N)[C@H](O)[C@H](C)O1.Cl [DOXORUBICIN HYDROCHLORIDE]
T/C (L1210 (1565) [1]): 330%

C[C@@H]1OC(O[C@H]2C[C@](O)([C@@H](C)OC(=O)Nc3ccccc3)Cc3c(O)c4c(c(O)c32)C(=O)c2ccccc2C4=O)C[C@H](N)[C@@H]1O.Cl (some centres undefined)
T/C (L1210 (1565) [3]): 420%

CC1OC(O[C@H]2C[C@](O)(COC(=O)Nc3ccc(Cl)cc3)Cc3c(O)c4c(c(O)c32)C(=O)c2ccccc2C4=O)CC(N)C1O.Cl (some centres undefined)
T/C (L1210 (1565) [1]): 370%

CNC(=O)OC[C@]1(O)Cc2c(O)c3c(c(O)c2[C@@H](OC2CC(N)C(O)C(C)O2)C1)C(=O)c1ccccc1C3=O.Cl (some centres undefined)
T/C (L1210 (1565) [4]): 280%

CC1OC(O[C@H]2C[C@](O)(COC(=O)Nc3ccccc3)Cc3c(O)c4c(c(O)c32)C(=O)c2ccccc2C4=O)CC(N)C1OCc1ccccc1.Cl (some centres undefined)
T/C (L1210 (1565) [5]): 470%

COc1cccc2c1C(=O)c1c(O)c3c(c(O)c1C2=O)C[C@@](O)(C(C)=O)C[C@@H]3O[C@H]1C[C@H](N)[C@H](O)[C@H](C)O1.Cl [DAUNORUBICIN HYDROCHLORIDE]
T/C (L1210 (1565) [6]): 290%

C[C@@H]1OC(O[C@H]2C[C@](O)([C@H](C)OC(=O)Nc3ccccc3)Cc3c(O)c4c(c(O)c32)C(=O)c2ccccc2C4=O)C[C@H](N)[C@H]1O.Cl (some centres undefined)
T/C (L1210 (1565) [7]): 400%

CC1OC(O[C@H]2C[C@](O)(COC(=O)Nc3ccc([N+](=O)[O-])cc3)Cc3c(O)c4c(c(O)c32)C(=O)c2ccccc2C4=O)CC(N)C1O.Cl (some centres undefined)
T/C (L1210 (1565) [4]): 210%

CC1OC(O[C@H]2C[C@](O)([C@@H](C)OC(=O)Nc3ccccc3)Cc3c(O)c4c(c(O)c32)C(=O)c2ccccc2C4=O)CC(N)C1O.Cl (some centres undefined)
T/C (L1210 (1565) [8]): 280%

COc1ccc(NC(=O)OC[C@]2(O)Cc3c(O)c4c(c(O)c3[C@@H](OC3CC(N)C(O)C(C)O3)C2)C(=O)c2ccccc2C4=O)cc1.Cl (some centres undefined)
T/C (L1210 (1565) [1]): 230%

C[C@@H]1O[C@@H](O[C@H]2C[C@](O)(COC(=O)Nc3ccccc3)Cc3c(O)c4c(c(O)c32)C(=O)c2ccccc2C4=O)C[C@@H](N)[C@@H]1O.Cl (stereo in doubt; 8a)
T/C (L1210 (1565) [1]; 2 mg/kg): 380%

CO[C@H]1[C@H](N)C[C@H](O[C@H]2C[C@](O)(COC(=O)Nc3ccccc3)Cc3c(O)c4c(c(O)c32)C(=O)c2ccccc2C4=O)O[C@H]1C.Cl (stereo in doubt; 19)
T/C (L1210 (1565) [1]; 2 mg/kg): 230%
